In ChEMBL document CHEMBL4680093 (J Med Chem, 2016):

What was measured:
[1] = target: Voltage-gated inwardly rectifying potassium channel KCNH2 (Homo sapiens, UniProt Q12809); test: Inhibition of human ERG expressed in CHO cells by whole-cell patch clamp assay; format: cell-based
Summary of the method: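 hERG channels stably expressed in CHO cells were recorded by whole-cell patch clamp, and an IC50 was estimated.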

[2] = Oral bioavailability in mouse at 5 mg/kg; format: ADME, organism-based; settings: in vivo
Summary of the method: (§1)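 Single-dose PK study. The iv dose was given in 10% hydroxypropyl-β-cyclodextrin and the oral dose in 0.5% methylcellulose/1% Tween80. Mouse and rat received 1 mg/kg iv and 5 mg/kg po. Dog received 0.5 mg/kg iv and 4 mg/kg po. CL, Vss, t1/2, AUC, Cmax, tmax and F were derived.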

[3] = system: Mus musculus; test: Toxicity in mouse assessed as induction of abnormal changes in central nervous system up to 1000 mg/kg, po; settings: in vivo
[4] = target: 11-beta-hydroxysteroid dehydrogenase 1 (Homo sapiens, UniProt P28845); test: Inhibition of human 11beta-HSD1 expressed in HEK293 cells using cortisone by ELISA
[5] = target: T1, Cytochrome P450 1A2 (Homo sapiens, UniProt P05177); test: Inhibition of CYP1A2 in pooled human liver microsomes using phenacetin as substrate in presence of NADPH incubated for 10 mins by LC-MS/MS analysis
T1 sequence (P05177 whole entry): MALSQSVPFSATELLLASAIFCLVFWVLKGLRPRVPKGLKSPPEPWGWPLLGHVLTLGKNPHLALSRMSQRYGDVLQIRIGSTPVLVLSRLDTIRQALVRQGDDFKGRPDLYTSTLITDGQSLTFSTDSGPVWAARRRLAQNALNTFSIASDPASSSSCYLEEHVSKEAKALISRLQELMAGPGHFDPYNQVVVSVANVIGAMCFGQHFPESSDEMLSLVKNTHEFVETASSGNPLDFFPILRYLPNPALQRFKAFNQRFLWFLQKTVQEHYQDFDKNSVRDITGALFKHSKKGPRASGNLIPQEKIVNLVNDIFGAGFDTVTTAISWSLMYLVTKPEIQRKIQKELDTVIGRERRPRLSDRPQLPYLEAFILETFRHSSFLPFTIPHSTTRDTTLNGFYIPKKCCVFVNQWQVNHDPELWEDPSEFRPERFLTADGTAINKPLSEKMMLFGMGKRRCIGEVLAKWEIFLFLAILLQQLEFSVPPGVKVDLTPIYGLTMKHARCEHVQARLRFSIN

[6] = AUC in dog at 4 mg/kg, po; format: ADME, organism-based, Canis lupus familiaris; design: dose 4 mg/kg; settings: in vivo
[7] = Ratio of unbound Cmax in mouse plasma at 10 mg/kg, po measured after 2 hrs post dose to IC50 for human ERG expressed in CHO cells; format: ADME, organism-based; settings: in vivo
[8] = target: T2, Glucocorticoid receptor (Homo sapiens, UniProt P04150); test: Agonist activity at glucocorticoid receptor (unknown origin)
T2 sequence (P04150 whole entry): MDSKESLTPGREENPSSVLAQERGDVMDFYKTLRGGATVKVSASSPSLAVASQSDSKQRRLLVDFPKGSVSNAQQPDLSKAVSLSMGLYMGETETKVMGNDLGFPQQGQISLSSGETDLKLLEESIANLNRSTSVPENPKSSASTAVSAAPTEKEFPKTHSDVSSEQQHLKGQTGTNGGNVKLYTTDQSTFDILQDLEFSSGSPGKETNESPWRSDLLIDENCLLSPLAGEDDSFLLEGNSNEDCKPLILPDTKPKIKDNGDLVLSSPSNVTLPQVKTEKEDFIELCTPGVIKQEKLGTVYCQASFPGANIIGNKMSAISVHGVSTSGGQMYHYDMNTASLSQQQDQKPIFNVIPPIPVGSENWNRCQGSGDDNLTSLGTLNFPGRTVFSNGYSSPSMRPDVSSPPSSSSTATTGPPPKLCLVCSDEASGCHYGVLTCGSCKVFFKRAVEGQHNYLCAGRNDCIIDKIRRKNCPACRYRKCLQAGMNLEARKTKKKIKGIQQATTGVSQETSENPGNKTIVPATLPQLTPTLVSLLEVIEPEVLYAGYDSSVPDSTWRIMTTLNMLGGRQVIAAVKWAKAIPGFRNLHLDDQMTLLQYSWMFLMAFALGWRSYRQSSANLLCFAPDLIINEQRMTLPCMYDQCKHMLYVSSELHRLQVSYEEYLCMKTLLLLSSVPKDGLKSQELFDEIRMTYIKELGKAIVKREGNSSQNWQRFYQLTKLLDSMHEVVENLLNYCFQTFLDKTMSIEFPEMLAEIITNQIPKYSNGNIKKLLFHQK

[9] = Ratio of unbound drug level in mouse plasma at 10 mg/kg, po measured after 2 hrs post dose to IC50 for mouse 11beta-HSD1; format: ADME, organism-based; settings: in vivo
[10] = target: T2, Glucocorticoid receptor; test: Antagonist activity at glucocorticoid receptor (unknown origin)
[11] = Half life in dog at 0.5 mg/kg, iv; format: ADME, organism-based, Canis lupus familiaris; settings: in vivo
[12] = In-vivo inhibition of 11beta-HSD1 activity in C57BL/6 mouse liver assessed as reduction in cortisone to-cortisol conversion at 10 mg/kg, po measured after 6 hrs by ELISA; format: functional; settings: C57BL/6, Liver
Summary of the method: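 Male C57BL/6 mice dosed orally once at 3, 10 or 30 mg/kg in sterile water containing 0.5% methylcellulose and 1% Tween80, then sacrificed at 2 or 6 h. Liver and epididymal fat pads incubated ex vivo in culture medium containing cortisone. Cortisol formed was measured by ELISA and reported as % inhibition versus vehicle.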

[13] = Volume of distribution at steady state in mouse at 1 mg/kg, iv; format: ADME, organism-based; settings: in vivo, read-out: Vdss; summary of the method: as §1
[14] = Reduction in nonfasting blood glucose level in C57BL/6-Lep^ob (ob/ob) mouse at 20 mg/kg, po dosed once daily for 25 days relative to control; design: scale not given: the % may be the effect or the level left; settings: time 25 day
[15] = Toxicity in female mouse during 4-week repeated once daily oral-dose toxicity study; settings: in vivo, time 4 weeks
Summary of the method: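 Mice of both sexes were dosed orally once daily for 4 weeks at 40, 100, 250 and 625 mg/kg. Toxicity was assessed and the NOAEL determined.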

[16] = Reduction in HbA1c level in C57BL/6-Lep^ob (ob/ob) mouse at 20 mg/kg, po dosed once daily for 25 days relative to control; format: functional; design: scale not given: the % may be the effect or the level left; settings: time 25 day
Summary of the method: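 Eight-week-old male ob/ob mice were dosed orally once daily for 25 days with vehicle (sterile water, 0.5% methylcellulose, 1% Tween80), test compound 20 mg/kg, metformin 300 mg/kg, or the combination. Baseline postprandial glucose and HbA1c were checked from tail-vein blood. Changes in HbA1c and non-fasting blood glucose were expressed relative to the vehicle group.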

Sequence of Voltage-gated inwardly rectifying potassium channel KCNH2 (Q12809 whole entry): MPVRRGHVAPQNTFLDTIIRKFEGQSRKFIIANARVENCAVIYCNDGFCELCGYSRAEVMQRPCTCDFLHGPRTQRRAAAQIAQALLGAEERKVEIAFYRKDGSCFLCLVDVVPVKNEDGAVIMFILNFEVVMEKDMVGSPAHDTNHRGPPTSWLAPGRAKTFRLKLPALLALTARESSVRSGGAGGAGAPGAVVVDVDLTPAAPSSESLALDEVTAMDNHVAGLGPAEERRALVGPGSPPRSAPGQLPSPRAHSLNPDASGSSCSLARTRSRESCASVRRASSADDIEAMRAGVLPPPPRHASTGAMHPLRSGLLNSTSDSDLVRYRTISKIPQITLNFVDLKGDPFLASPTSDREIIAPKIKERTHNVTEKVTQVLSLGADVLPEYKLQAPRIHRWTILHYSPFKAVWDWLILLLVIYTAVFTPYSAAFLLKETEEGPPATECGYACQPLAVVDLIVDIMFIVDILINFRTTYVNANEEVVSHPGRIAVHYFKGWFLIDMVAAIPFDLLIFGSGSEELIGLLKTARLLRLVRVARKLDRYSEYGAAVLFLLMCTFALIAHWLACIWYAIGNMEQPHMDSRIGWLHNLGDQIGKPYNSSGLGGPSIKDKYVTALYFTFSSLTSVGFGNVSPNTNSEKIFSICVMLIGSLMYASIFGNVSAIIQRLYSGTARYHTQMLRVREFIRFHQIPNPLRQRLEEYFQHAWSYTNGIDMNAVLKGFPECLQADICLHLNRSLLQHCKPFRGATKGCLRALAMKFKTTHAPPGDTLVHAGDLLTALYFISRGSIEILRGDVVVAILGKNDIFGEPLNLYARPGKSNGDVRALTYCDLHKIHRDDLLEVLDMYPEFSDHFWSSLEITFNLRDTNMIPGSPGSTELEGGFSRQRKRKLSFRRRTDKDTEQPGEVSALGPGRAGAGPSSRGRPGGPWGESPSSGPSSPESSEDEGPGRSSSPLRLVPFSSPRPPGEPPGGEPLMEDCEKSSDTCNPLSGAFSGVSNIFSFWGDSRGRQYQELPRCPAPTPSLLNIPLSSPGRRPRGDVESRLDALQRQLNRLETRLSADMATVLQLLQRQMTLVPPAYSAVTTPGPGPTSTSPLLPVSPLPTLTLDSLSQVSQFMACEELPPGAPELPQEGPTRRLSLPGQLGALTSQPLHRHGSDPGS
Sequence of 11-beta-hydroxysteroid dehydrogenase 1 (P28845 whole entry): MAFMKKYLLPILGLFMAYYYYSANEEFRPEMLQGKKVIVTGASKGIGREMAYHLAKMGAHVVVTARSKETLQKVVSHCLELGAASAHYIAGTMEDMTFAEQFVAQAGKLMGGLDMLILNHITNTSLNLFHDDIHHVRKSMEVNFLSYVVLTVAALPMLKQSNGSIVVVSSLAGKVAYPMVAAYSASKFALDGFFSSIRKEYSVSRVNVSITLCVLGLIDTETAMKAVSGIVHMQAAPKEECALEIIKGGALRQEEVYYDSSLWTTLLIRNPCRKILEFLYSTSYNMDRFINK

C[C@@H]1CN(c2ccc(S(C)(=O)=O)cc2F)CCN1c1nccc(C(=O)NC2C3CC4CC2CC(O)(C4)C3)n1 (stereo partly specified)
IC50 [1]: 8 µM
bioavailability [2]: 96%
Activity [3]: Non-Toxic
IC50 [4]: 0.0044 µM
IC50 [5]: > 10 µM
AUC [6]: 11500 ng·h/mL
Ratio [7]: > 30
EC50 [8]: > 5 µM
Ratio [9]: > 50
EC50 [10]: > 5 µM
half-life [11]: 4.7 h
inhibition in vivo at 10 mg/kg [12]: 87%
Vd [13]: 1.1 L/kg
Activity [14]: 26%
NOAEL at 672 h [15]: 625 mg/kg
Activity [16]: 1.2%
